Experimental data: ChEMBL document CHEMBL4823291, “Discovery of 5,6,7,8-tetrahydropyrido[3,4-d]pyrimidine derivatives as novel selective Axl inhibitors” (Bioorg Med Chem Lett, 2021)

Assays:
[1] = molecular target: T1, Tyrosine-protein kinase Mer (Homo sapiens, UniProt Q12866); test: Inhibition of Mer (unknown origin) by cell free assay
T1 sequence (Q12866 whole entry): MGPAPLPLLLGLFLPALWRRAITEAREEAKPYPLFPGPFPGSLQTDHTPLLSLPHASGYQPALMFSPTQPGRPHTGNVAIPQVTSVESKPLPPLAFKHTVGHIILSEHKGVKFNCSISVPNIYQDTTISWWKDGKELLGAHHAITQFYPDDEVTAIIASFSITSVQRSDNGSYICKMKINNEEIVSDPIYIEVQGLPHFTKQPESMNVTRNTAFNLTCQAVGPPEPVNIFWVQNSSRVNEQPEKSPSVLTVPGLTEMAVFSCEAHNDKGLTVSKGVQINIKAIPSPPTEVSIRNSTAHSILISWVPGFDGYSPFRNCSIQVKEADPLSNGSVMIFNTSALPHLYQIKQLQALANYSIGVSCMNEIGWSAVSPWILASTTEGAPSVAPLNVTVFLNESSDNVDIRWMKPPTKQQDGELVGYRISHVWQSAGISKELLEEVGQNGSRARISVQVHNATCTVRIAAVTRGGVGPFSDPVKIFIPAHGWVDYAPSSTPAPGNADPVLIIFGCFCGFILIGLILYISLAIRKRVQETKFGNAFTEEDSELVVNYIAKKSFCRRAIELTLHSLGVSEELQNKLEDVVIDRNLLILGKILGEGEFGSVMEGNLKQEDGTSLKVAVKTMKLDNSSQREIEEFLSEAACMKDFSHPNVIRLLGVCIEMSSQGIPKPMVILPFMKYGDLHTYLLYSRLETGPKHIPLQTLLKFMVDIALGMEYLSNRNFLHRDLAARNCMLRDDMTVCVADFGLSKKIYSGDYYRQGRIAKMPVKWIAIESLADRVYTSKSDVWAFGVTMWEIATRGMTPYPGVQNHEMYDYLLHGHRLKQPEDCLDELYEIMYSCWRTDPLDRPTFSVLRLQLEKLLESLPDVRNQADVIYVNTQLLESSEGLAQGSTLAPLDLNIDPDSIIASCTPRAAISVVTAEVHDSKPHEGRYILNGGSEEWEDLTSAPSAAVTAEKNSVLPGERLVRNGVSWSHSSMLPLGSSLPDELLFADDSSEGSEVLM

Homo sapiens = species on record: Homo sapiens; test: Ratio of IC50 for Mer (unknown origin) to IC50 for Axl (unknown origin)
[2] = Permeability of compound by PAMPA assay; assay type: ADME; details: read-out: permeability
CYP3A = test: Time dependent inhibition of CYP3A in human liver microsomes assessed as enzyme remaining activity using cocktail of probe CYP as substrate at 50 uM; assay type: ADME; details: probe cocktail of CYP probe substrates, read-out: Activity
How it was run: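 Time-dependent CYP inhibition in human liver microsomes, with test compound at 50 µM and a cocktail of probe CYP substrates.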

Cc1ccc(-n2c(=O)c(C(=O)Nc3ccc(Oc4ncnc5c4CCN(CC4CCN(C)CC4)C5)c(F)c3)cn(C3CCCC3)c2=O)nc1
IC50 [1]: 190 nM
Ratio IC50 (Homo sapiens): 37
Papp [2]: 0.91 ×10⁻⁶ cm/s
activity at 50 µM (CYP3A): 51%
